Only some compounds are listed: those with a hit (about 2.3% of all), similar ones and a draw of the others.
TRPC4 PAM = allosteric potentiators of mouse TRPC4 channel; Q9QUQ5; HEK293 TRPC4beta/mu-opioid, DAMGO EC20, Fluo-4 Ca2+ flux; stronger effect = higher value; B-score at 10 µM; hit rate 0.42% among 310,000; AID 2227;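 active = B-score of calcium response area above 5 SD of library B-scores, with initial fluorescence ratio within 5 SD of library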;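 also: B-score of integrated fluorescence ratio over time as area under calcium response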
Target sequence (Q9QUQ5 whole entry, looked up): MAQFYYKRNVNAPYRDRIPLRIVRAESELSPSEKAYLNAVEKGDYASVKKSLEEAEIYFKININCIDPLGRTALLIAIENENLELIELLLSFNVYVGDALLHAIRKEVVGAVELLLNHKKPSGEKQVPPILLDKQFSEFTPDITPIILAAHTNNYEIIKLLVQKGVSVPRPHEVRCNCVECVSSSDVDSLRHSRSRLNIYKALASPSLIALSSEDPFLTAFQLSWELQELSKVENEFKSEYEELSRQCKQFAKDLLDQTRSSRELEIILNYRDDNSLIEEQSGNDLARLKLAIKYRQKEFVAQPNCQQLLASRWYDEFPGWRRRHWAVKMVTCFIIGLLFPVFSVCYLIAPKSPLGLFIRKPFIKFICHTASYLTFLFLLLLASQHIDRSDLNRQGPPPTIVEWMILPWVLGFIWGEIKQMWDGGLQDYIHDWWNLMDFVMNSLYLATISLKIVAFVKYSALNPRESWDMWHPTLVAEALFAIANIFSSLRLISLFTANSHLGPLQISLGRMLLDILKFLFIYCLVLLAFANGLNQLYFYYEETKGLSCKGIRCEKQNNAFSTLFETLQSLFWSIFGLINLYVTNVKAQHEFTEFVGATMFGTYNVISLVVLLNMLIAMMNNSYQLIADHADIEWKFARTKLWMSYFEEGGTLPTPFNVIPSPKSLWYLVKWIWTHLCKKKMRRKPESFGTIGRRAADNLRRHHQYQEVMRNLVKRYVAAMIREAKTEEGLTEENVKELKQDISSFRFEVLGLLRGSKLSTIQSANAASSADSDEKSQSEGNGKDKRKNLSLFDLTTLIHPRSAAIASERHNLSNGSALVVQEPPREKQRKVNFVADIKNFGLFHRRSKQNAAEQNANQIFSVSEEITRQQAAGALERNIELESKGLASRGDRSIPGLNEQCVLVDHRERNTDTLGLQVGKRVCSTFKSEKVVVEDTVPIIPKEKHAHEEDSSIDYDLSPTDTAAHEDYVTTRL
TRPC6 act = mouse TRPC6 channel activation; Q61143; HEK293-TRPC6 membrane potential dye fluorescence; stronger effect = higher value; B-score at 10 µM; hit rate 0.13% among 310,000; AID 2550;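 active = B-score of the integrated fluorescence ratio above library mean plus 3 SD, and starting fluorescence ratio within library mean plus 5 SD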;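 also: higher score means more depolarization so channel activation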
TRPC4 inh = TRPC4 (mouse) channel inhibition; Q9QUQ5; HEK293 TRPC4beta/mu-opioid, DAMGO-evoked Fluo4 calcium flux; stronger effect = lower value; B-score at 10 µM; hit rate 0.39% among 300,000; AID 2247;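 active = B-score over 3 SD under the library average, no early fluorescence shift, positive overall ratio signal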
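Material: HEK293 cells with stable TRPC4beta plus mu-opioid receptor expression / Probe or stimulus: DAMGO in two steps, submaximal then maximal / Compound: single concentration per test compound / Technique: kinetic Fluo4 fluorescence imaging of calcium influx / Read-out: per-well B score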
TRPC6 inhibitor = inhibitors of mouse TRPC6 channel; Q61143; HEK293-TRPC6, membrane potential dye, ACh-evoked depolarization; stronger effect = lower value; B-score at 10 µM; hit rate 1.1% among 310,000;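 active = B-score under library mean minus 3 SD, initial fluorescence not abnormally high, positive integrated signal ratio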;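 also: B-score derived from integrated fluorescence ratio over the kinetic read; more negative B-score means stronger inhibition of depolarization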
TRPC4 agonist = TRPC4 (mouse) channel activation. Q9QUQ5. B-score at 10 µM. hit rate 0.49% among 310,000. HEK293 TRPC4beta/mu-opioid, Fluo4 calcium fluorescence; stronger effect = higher value;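 active = B-score above 5 SD of library B-scores, and initial fluorescence ratio not above library mean plus 5 SD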;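 also: positive B-score marks a calcium rise read as TRPC4 activation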
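System: HEK293 cells stably co-expressing mouse TRPC4beta and mu-opioid receptor; Schedule: Fluo4 dye loading 45 min at room temperature, 110 s recording; Detection: Fluo4 fluorescence, kinetic; Evaluation: B-scored integrated calcium fluorescence ratio; Controls: buffer (low) and maximal DAMGO (high).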
TRPC4 spec 2 = second check of whether TRPC6 inhibitors also affect mouse TRPC4; shares compounds with TRPC6 inhibitor; HEK293 TRPC4/MOR, membrane potential dye fluorescence; channel activated by saturating DAMGO dose; inhibition, % at 10 µM; hit rate 42% among 920;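 active = compounds whose fluorescence signal differed from control wells by over 3 SD, either direction, in both duplicate plates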
TRPC4 spec = selectivity of TRPC6 inhibitors: effect on mouse TRPC4. HEK293 TRPC4/mu-opioid, membrane potential fluorescence. shares compounds with TRPC6 inhibitor. hit rate 61% among 920. AID 2777. activity change, negative = inhibition, % at 10 µM;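 active = rise or fall in signal beyond 3 SD of buffer-only wells in both replicate plates, either sign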;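 also: integrated kinetic ratio of fluorescence range over baseline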
HEK293 MPD ctr 2-1 = second check of TRPC6 inhibitor effects in parental HEK293 cells | shares compounds with TRPC6 inhibitor | parental HEK293 membrane potential dye fluorescence; maximal acetylcholine challenge after compound addition | signal change vs control, % at 10 µM | hit rate 31% among 920 | AID 2779;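 active = membrane potential signal moving either way by over 3 SD of the maximum-effect control, in both duplicate plates, meaning non-specific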
HEK293 MPD ctr-1 = counter-screen for TRPC6 inhibitors: effect in parental HEK293 cells; AID 2780; shares compounds with TRPC6 inhibitor; parental HEK293 membrane potential dye fluorescence; hit rate 60% among 920; membrane potential signal change, % at 10 µM;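 active = membrane potential signal shifting up or down by more than 3 SD of buffer-only wells, on both duplicate plates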
HEK293 MPD ctr-2 = counter-screen for TRPC6 modulators: effect in parental HEK293 cells; hit rate 51% among 2,400; AID 488924; membrane potential dye fluorescence; shares compounds with TRPC6 inhibitor; membrane potential signal change, % at 10 µM;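 active = membrane potential signal moves up or down beyond 5 SD from buffer-only wells, on both duplicate plates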
HEK293 MPD ctr 2-2 = second check of TRPC6 modulator effects in parental HEK293 cells | inhibition, % at 10 µM | membrane potential dye fluorescence; after compound, maximal acetylcholine stimulation | hit rate 14% among 2,400 | shares compounds with TRPC6 inhibitor;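 active = membrane potential signal drops by more than 5 SD from the mean control signal, in both duplicate plates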;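 also: plate controls were acetylcholine ECmax control wells for no effect and buffer only wells for full effect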
TRPC4/MOR mod = tests whether TRPC6 modulators also affect mouse TRPC4; shares compounds with TRPC6 inhibitor; HEK293 TRPC4/mu-opioid, membrane potential fluorescence; percent change from control (negative = decrease, positive = increase), % at 10 µM; hit rate 69% among 2,400;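 active = membrane potential signal moved up or down beyond 5 SD of buffer control wells, in both duplicate plates, actives on both sides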;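 also: plate controls were assay buffer wells for no effect and DAMGO maximal-effect wells for full effect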
TRPC4 ctr inh 2 = second check of whether TRPC6 modulators also affect mouse TRPC4; shares compounds with TRPC6 inhibitor; HEK293 TRPC4/mu-opioid, membrane potential dye fluorescence; stimulated with maximal-effect DAMGO; inhibition, % at 10 µM; hit rate 55% among 2,400; AID 488928;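 active = drop in membrane potential signal beyond 5 SD of the control wells in both duplicate plates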;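 also: TRPC4 counter screen for TRPC6 hits run under conditions tuned for TRPC6 not TRPC4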
TRPC6 block conf = mouse TRPC6 inhibitor confirmation | inhibition, % at 10 µM | HEK293-TRPC6, membrane potential dye, ACh-evoked depolarization | hit rate 43% among 3,300 | AID 488960 | shares compounds with TRPC6 inhibitor;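 active = fluorescence ratio falls more than 5 SD below the full-stimulation control mean, in both duplicate runs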;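 also: integrated fluorescence ratio of peak minus minimum over baseline after agonist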
TRPC6 act confirm = mouse TRPC6 activator confirmation. AID 488961. hit rate 11% among 2,800. shares compounds with TRPC6 inhibitor. HEK293-TRPC6 membrane potential dye fluorescence, FDSS. activation, % at 10 µM;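 active = ratio signal rise beyond 5 SD above unstimulated control wells' mean, seen in both duplicate runs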;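 also: plate controls were buffer EC0 wells for no effect and acetylcholine ECmax response for full effect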
* = called active by the depositor; i = inactive; . = not tested or not shown.

SMILES	TRPC4 PAM	TRPC6 act	TRPC4 inh	TRPC6 inhibitor	TRPC4 agonist	TRPC6 block conf	others
COC(=O)c1ccc(N2CN=C(c3ccc(C)cc3)NC2=S)cc1	i	i	i	i	i	.
CC1CCN(c2nc3ccc(C(=O)N4CCN(Cc5ccccc5)CC4)cc3s2)CC1	i	i	i	i	i	.
c1ccc(CN2CCC(Nc3nc(-c4cccnc4)nc4ccccc34)CC2)cc1	i	i	i	-6.3*	i	56%*	HEK293 MPD ctr-2=-294%*;HEK293 MPD ctr 2-2=i;TRPC4/MOR mod=-52%*;TRPC4 ctr inh 2=66%*;TRPC6 act confirm=i
O=C(NCC1OCCCN1S(=O)(=O)c1cc(F)ccc1F)C(=O)NC1CCCC1 (stereo unspecified)	i	i	i	i	i	.
CCOc1cc(/C=C2\SC(=NC)N(C)C2=O)cc(Cl)c1OC(C)=O	i	i	i	-5*	i	i	HEK293 MPD ctr-2=i;HEK293 MPD ctr 2-2=i;TRPC4/MOR mod=i;TRPC4 ctr inh 2=i;TRPC6 act confirm=i
Cc1ncc(CN2CCN(CCc3ccccc3)C(CCO)C2)s1 (stereo unspecified)	i	i	i	i	i	.
CCOC(=O)N1CCN(S(=O)(=O)c2cc(Br)cnc2N)CC1	i	i	i	-7.2*	i	i	TRPC4 spec 2=i;TRPC4 spec=i;HEK293 MPD ctr 2-1=i;HEK293 MPD ctr-1=i;TRPC6 act confirm=i
O=C(c1cccc(C(F)(F)F)c1)C1CCCN(Cc2ccc(OCCO)cc2)C1 (stereo unspecified)	i	i	i	i	i	.
Cc1ncccc1C(=O)N1CCCC(C(=O)c2ccc3c4c(cccc24)CC3)C1 (stereo unspecified)	i	i	i	i	i	.
Cn1c(=O)c2c(nc(N3CCOCC3)n2CCSc2ncccn2)n(C)c1=O	i	i	i	-5.6*	i	i	HEK293 MPD ctr-2=-360%*;HEK293 MPD ctr 2-2=i;TRPC4/MOR mod=-56%*;TRPC4 ctr inh 2=i;TRPC6 act confirm=i

Screens as filed in PubChem BioAssay.
